According to PubChem BioAssay AID871 (The Scripps Research Institute Molecular Screening Center, 2007):
Screen size: about 190,000 compounds; about 1,800 (0.95%) were called active. Shown is part of a subset that was picked to be rich in actives. A number with no mark means an inactive call.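 How the source made its calls: active means activation above the screen-wide mean of compound activation plus 3 SD (cut at about 130% in these data); inactive means the rest.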

Test: enhancers of STAT3 transcriptional signaling – U3A cells, luciferase, luminescence, MLSCN library, primary screen (AID 871);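 further: 0% = background luminescence of wells with medium and substrate only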
Conditions: IL-6 STAT3-luciferase reporter, at 5.6 µM, hits give high values, 100% = signal with IL-6 EC80 alone
Method in brief: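 Material: STAT3-luciferase reporter U3A cells; Probe or stimulus: IL-6 (33 ng/mL); Incubation: compound pre-incubation 1 h before IL-6, then 6 h stimulation at 37 °C; Technique: luminescence from STAT3-driven luciferase reporter; Evaluation: % activation versus median of IL-6-stimulated wells; Controls: IL-6-only high control.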

SMILES | activation (% of control)
CC(C)CNC(=O)/C=C/C(=O)O | 103%
CCCCn1c(=O)c(CCC(=O)OCC(=O)Nc2ccc(C)c(Cl)c2)nc2ccccc21 | 100%
COc1cccc(-n2c(=S)[nH]c3c(oc4ccccc43)c2=O)c1 | 136% (active)
COc1ccc(OC)c2c1sc(=NC(=O)CN1C(=O)CCC1=O)n2C | 101%
Cc1csc2ncc(C(=O)N(Cc3ccccc3)c3ccccn3)c(=O)n12 | 144% (active)
c1ccc2[nH]c(-c3nc4ccccc4[nH]3)nc2c1 | 63.1%
O=C(CSc1nnc(-c2c[nH]c3ccccc23)o1)c1ccccc1 | 106%
O=C(NCc1cccs1)C1CCN(S(=O)(=O)c2ccc(Cl)cc2)CC1 | 104%
O=C(CSc1nn(-c2ccc(F)cc2)c(=S)s1)NC1CCS(=O)(=O)C1 (stereo unspecified) | 98.1%
CCN(CC)CCn1c(/N=C/c2cc(Br)ccc2O)nc2ccccc21 | 133% (active)
COC(=O)c1ccc(NC(=S)NN2CCOCC2)cc1 | 109%
Cc1cc(NC(=O)CN2CCCC(C)C2)n(-c2nc3ccccc3s2)n1 (stereo unspecified) | 113%
CC1=NNC(=O)C1CCC(=O)N/N=C\c1ccc(Cl)c(Cl)c1 (stereo unspecified) | 108%
CC(C)COP(=O)(c1ccc(N(C)C)cc1)C(Nc1ccccc1)c1cccnc1 (stereo unspecified) | 106%
Cc1noc(/C=C/c2ccco2)c1S(=O)(=O)N1CCC(C(=O)N2CCc3ccccc32)CC1 | 104%
CC(=O)NCCC(=O)Nc1cc(S(=O)(=O)N2CCOCC2)ccc1N1CCOCC1 | 105%
O=C(COc1ccccc1Cl)Nc1ccc(C(=O)c2ccc(C(=O)O)cc2)cc1 | 85.3%
Cc1c(C(=O)CN2CCOCC2)[nH]c2ccccc12 | 121%
Cc1ccc(-c2cc(C(=O)N3CCc4ccccc4C3)no2)cc1 | 98.3%
CSCCC(NC(=O)COc1ccccc1)C(=O)OCC(=O)c1cc2ccccc2o1 (stereo unspecified) | 116%
O=C(/C=C/c1ccccc1[N+](=O)[O-])NCC1CCCO1 (stereo unspecified) | 97.5%
COc1ccc([N+](=O)[O-])cc1C1NN=C(c2cccc3ccccc23)S1 (stereo unspecified) | 139% (active)

SMILES | activation (% of control)
C/C(=N/NC(=O)c1ccc(NC(=O)c2ccc(F)cc2)cc1)c1ccccc1 | 85.3%
Cn1nc(-c2ccc(Cl)cc2)c2cc(C(=O)NCc3ccco3)sc21 | 158% (active)
COc1ccc2nc(Nc3nc4cc5c(cc4s3)OCCO5)sc2c1 | 93.3%
COc1ccccc1N1CCN(C(=O)c2ccc(Cl)c(S(=O)(=O)N3CCCC3)c2)CC1 | 97%
CCOc1cc(C(=O)N2CCc3cc(OC)c(OC)cc3C2)ccc1OC(F)F | 133% (active)
CN(C)c1ccc(C=C2C(=O)OC3(CCCC3)OC2=O)cc1 | 103%
CC(=O)c1ccc(NC(=O)C(C)N(C)CC(=O)Nc2ccccc2Cl)cc1 (stereo unspecified) | 96.3%
CC1CCC2(CC1)NC(=O)N(Cc1nnc(-c3cccs3)o1)C2=O (stereo unspecified) | 96.4%
Cc1cc(Cl)ccc1NC(=S)NCCCN1CCCC1=O | 98.6%
CCOC(=O)c1c(-c2ccccc2)csc1NC(=S)NC(=O)c1ccccc1 | 106%
CCCCCCC(=O)Nc1nc(C)c(-c2csc(Nc3cccc(OC)c3)n2)s1 | 99.6%
CCn1c(SCC(=O)Nc2ccc(S(=O)(=O)Nc3onc(C)c3C)cc2)nnc1-c1ccccc1 | 98.7%
Cc1nc2ccccc2cc1OCc1ccc(F)cc1 | 44.1%
COc1cc2c(cc1/C=C1/NC(=O)N(c3ccccc3)C1=O)OCO2 | 88.5%
COc1cccc(NC(=S)C(C#N)=C2N(C)c3ccccc3N2C)c1 | 145% (active)
Cc1cccc(C(=O)Nc2nnc(Cc3c[nH]c4ccccc34)s2)c1 | 157% (active)
O=C(CNC1CCCCC1)NCC1(c2ccccc2)CCCC1 | 112%
CC(=O)N1N=C(c2ccccc2)OC1c1cccnc1 (stereo unspecified) | 103%
Cn1c(=NC(=O)c2ccco2)sc2cccc(F)c21 | 144% (active)
CCC1CCCCN1C(=S)Nc1ccc(SC(F)F)cc1 (stereo unspecified) | 94.3%
CCOC(=O)c1[nH]c2ccc(OC)cc2c1NC(=O)CCN1CCN(Cc2ccccc2)CC1 | 104%
COc1ccccc1C(=O)NNC(=O)c1ccc(NC(=O)c2ccccc2)cc1 | 134% (active)

SMILES | activation (% of control)
O=S1(=O)CC/C(=N\Nc2ccc(F)cc2)c2ccsc21 | 80.3%
Cc1ccc(-c2csc(NNC(=O)c3ccccc3)n2)cc1 | 101%
CN1CCN(c2ccc([N+](=O)[O-])c(Sc3nc4ccccc4[nH]3)c2)CC1 | 137% (active)
O=C(/C=C/c1ccccc1)Nc1nnc(SCC(=O)c2ccc3ccccc3c2)s1 | 104%
CCCCCCC(=O)Nc1nc(C)c(-c2csc(Nc3cc(Cl)ccc3OC)n2)s1 | 105%
CC(C(=O)O)n1cnc2sc3c(c2c1=O)CCCC3 (stereo unspecified) | 102%
Cc1ccc(Nc2nc(-c3sc(NC(=O)c4ccccc4)nc3C)cs2)cc1 | 138% (active)
CSc1nc(O)c(Cc2ccccc2)c(=O)[nH]1 | 95.3%
CC(C)(C)C(=O)CN1C2=NCCN2c2ccccc21 | 96.1%
COc1ccc2c(Cl)c(C(=O)NCc3ccco3)sc2c1 | 95.9%
O=C(CN1C(=O)CC(c2ccccc2)S(=O)(=O)c2ccccc21)NC1CCCC1 (stereo unspecified) | 101%
COc1ccc(-c2c3c(=O)n(C)c(=O)n(C)c3cn2NC(C)=O)cc1 | 109%
CCc1ccccc1NC(=O)CN(C)C(=O)COc1ccc(C)nc1[N+](=O)[O-] | 104%
COCCN(C(=O)c1ccccc1F)c1c(N)n(Cc2ccccc2)c(=O)[nH]c1=O | 89.7%
CC(=O)c1c(C)[nH]c(C(=O)NCc2ccc(C)cc2)c1C | 92.2%
Cc1nn2c3ccccc3nc2n(C)c1=O | 91%
Cc1nc2ccccc2cc1O | 163% (active)
COc1cc(/C=N/Nc2ccc(C)cc2)cc(Br)c1O | 115%
COc1cc(NS(=O)(=O)c2ccc(N/C=C(\C=O)c3nc4cc(Cl)ccc4o3)cc2)nc(OC)n1 | 159% (active)
Cc1cc(=O)n2[nH]c(-c3sccc3-n3c(C)ccc3C)cc2n1 | 118%
CCC(C)NC(=O)c1nn(C)c(=O)c2ccccc12 (stereo unspecified) | 100%
Cc1c(CCO)c(=O)n(-c2ccccc2)n1S(=O)(=O)c1ccc(F)cc1 | 100%
